Source: ChEMBL document CHEMBL2439996, “Phenyl substituted 3-hydroxypyridin-2(1H)-ones: inhibitors of influenza A endonuclease” (Bioorg Med Chem, 2013)

What was measured:
HEK293 = assay: Cytotoxicity against human HEK293 cells after 4 days by MTT assay; type: cell-based; conditions: HEK293, 96 h
How it was run: (§1)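 MTT microtiter assay; cells kept at 37 °C, 5% CO2 in DMEM with regular passage. Wells seeded with 3,000 cells each, exposed continuously for four days to varying drug concentrations in triplicate, with a drug-free control. MTT read at end of day 4 to give IC50.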

MDCK = assay: Cytotoxicity against MDCK cells after 4 days by MTT assay; type: cell-based; conditions: Canis lupus familiaris, 96 h; how it was run: as §1
[1] = Inhibition of endonuclease activity of Influenza A virus H1N1 RNA-dependent RNA polymerase expressed in Escherichia coli BL21 using 6FAM-TGGCAATATCAGCTCCACA-MGBNFQ as substrate after 5 to 240 mins by fluorescence assay
How it was run: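 PA_N (pandemic H1N1 endonuclease, residues 1-204, His-tag removed, SEC-purified). Inhibitor serially diluted, DMSO at most 2.5% (v/v). Ex 488/em 518 read at 5, 120, 240 min at 37 °C. IC50 by nonlinear regression of fluorescence change, mean of triplicates ± SEM.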

Row | SMILES | IC50 (HEK293) | IC50 (MDCK) | IC50 [1]
1 | O=c1[nH]cc(-c2ccc(-c3nnn[nH]3)cc2)cc1O | 80 µM | > 100 µM | 0.368 µM
2 | N#Cc1ccc(-c2ccc(O)c(=O)[nH]2)cc1 | ≥ 28 µM | > 100 µM | 0.802 µM
3 | O=c1[nH]c(-c2ccc(-c3nnn[nH]3)cc2)ccc1O | ≥ 28 µM | > 100 µM | 0.085 µM
4 | N#Cc1ccc(-c2cc(O)c(=O)[nH]c2-c2ccc(C#N)cc2)cc1 | ≥ 28 µM | 40 µM | 0.103 µM
5 | O=c1[nH]ccc(-c2ccc(F)cc2)c1O | > 100 µM | > 100 µM | > 200 µM
6 | O=c1[nH]c(-c2ccccc2)ccc1O | ≥ 28 µM | 60 µM | 0.87 µM
7 | O=c1[nH]c(-c2ccc(F)cc2)c(-c2ccc(F)cc2)cc1O | > 100 µM | > 100 µM | 
8 | O=c1[nH]cc(-c2ccc(F)cc2)cc1O | > 100 µM | > 100 µM | 0.73 µM
9 | O=c1[nH]c(-c2ccc(F)cc2)ccc1O | > 100 µM | > 100 µM | 0.43 µM
10 | N#Cc1ccc(-c2c[nH]c(=O)c(O)c2)cc1 | > 100 µM | > 100 µM | 3.83 µM
11 | O=c1[nH]cc(-c2ccccc2)cc1O | ≥ 28 µM | 80 µM | 2.1 µM
12 | O=c1[nH]c(-c2ccccc2)c(-c2ccccc2)cc1O | ≥ 28 µM | > 100 µM | 0.047 µM
13 | O=c1[nH]c(-c2ccc(-c3nnn[nH]3)cc2)c(-c2ccc(-c3nnn[nH]3)cc2)cc1O | > 100 µM | > 100 µM | 0.285 µM
14 | O=c1[nH]ccc(-c2ccccc2)c1O | > 100 µM | > 100 µM | 35 µM
